Reference: ChEMBL document CHEMBL3045640, “Synthesis and insecticidal activity of novel carbamate derivatives as potential dual-binding site acetylcholinesterase inhibitors” (J Agric Food Chem, 2010)

What was measured:
[1] = molecular target: Acetylcholinesterase (Musca domestica) (UniProt Q7YWJ9); assay: Dual-site binding inhibition of AChE in Musca domestica (house fly) brain at 100 mg/l
Lipaphis erysimi = assay: In vivo insecticidal activity against apterous adult stage of Lipaphis erysimi (mustard aphids) in chinese cabbage leaves assessed as mortality at 300 mg/l at 25 degC treated for 10 secs measured after 24 hr; assay type: functional
In short: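 Aphids were reared at 25 (±1) °C, 60 (±5)% RH and a 14 h photoperiod. Acetone stocks at 10 g/L were diluted with water containing 0.1% Triton X-100. Chinese cabbage leaf disks carrying 35 apterous adults were dipped for 10 s, dried, then held at 25 °C. Mortality was scored at 24 h against untreated controls. Three replicates were run, and corrected mortality was calculated.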

[2] = molecular target: Acetylcholinesterase (Musca domestica) (UniProt Q7YWJ9); assay: Ratio of MH IC50 to compound IC50 for AChE in Musca domestica (house fly) brain
Acetylcholinesterase = Acetylcholinesterase (Musca domestica, UniProt Q7YWJ9); assay: Dual-site binding inhibition of AChE in Musca domestica (house fly) brain; assay type: tissue-based
Acetylcholinesterase, sequence (Q7YWJ9 whole entry): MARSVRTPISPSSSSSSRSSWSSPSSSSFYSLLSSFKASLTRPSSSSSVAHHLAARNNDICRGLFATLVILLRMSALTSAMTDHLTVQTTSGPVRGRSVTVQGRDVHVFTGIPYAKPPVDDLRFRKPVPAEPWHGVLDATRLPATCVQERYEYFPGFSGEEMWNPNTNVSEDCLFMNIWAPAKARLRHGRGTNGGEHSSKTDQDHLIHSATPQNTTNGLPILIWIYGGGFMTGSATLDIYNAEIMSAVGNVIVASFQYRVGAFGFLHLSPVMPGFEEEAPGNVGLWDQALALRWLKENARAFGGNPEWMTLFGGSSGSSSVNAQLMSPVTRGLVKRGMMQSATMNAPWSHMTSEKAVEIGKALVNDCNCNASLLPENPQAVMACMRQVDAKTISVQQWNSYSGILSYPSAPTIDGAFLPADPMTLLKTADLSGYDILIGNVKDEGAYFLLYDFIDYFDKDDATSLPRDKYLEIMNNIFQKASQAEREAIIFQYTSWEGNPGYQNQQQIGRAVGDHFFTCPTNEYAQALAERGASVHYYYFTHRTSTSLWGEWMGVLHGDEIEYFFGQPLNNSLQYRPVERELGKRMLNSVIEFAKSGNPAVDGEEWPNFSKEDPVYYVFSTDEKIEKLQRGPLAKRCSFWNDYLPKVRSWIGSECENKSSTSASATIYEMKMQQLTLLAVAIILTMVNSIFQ
In short: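 Enzyme was prepared from heads of adult houseflies, females and males in a 1:1 ratio. The inhibition procedure followed previously reported methods.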

[3] = molecular target: Acetylcholinesterase (Musca domestica) (UniProt Q7YWJ9); assay: Ratio of MT IC50 to compound IC50 for AChE in Musca domestica (house fly) brain

Acetylcholinesterase (Musca domestica), sequence (Q7YWJ9 1-692): as the sequence (Q7YWJ9 whole entry) above

| SMILES | inhibition [1] [%] | mortality at 300 µg/mL (Lipaphis erysimi) [%] | Ratio IC50 [2] | IC50 (Acetylcholinesterase) [µM] | Ratio IC50 [3] |
| --- | --- | --- | --- | --- | --- |
| CN(C)C(=O)Oc1ccccc1OCCCOc1ccc(C(F)(F)F)cc1 | 25 |  |  |  |  |
| CNC(=O)Oc1cccc(OCCCCOc2ccc(C(F)(F)F)cc2)c1 | 62 | 92 | 7 | 107 | 1 |
| CN(C)C(=O)Oc1ccc(OCCOc2ccc(C(F)(F)F)cc2)cc1 | 6 |  |  |  |  |
| CN(C)C(=O)Oc1ccccc1OC/C=C/COc1ccc(C(F)(F)F)cc1 | 7 |  |  |  |  |
| CN(C)C(=O)Oc1ccccc1OCCCCOc1ccc(C(F)(F)F)cc1 | 7 |  |  |  |  |
| CNC(=O)Oc1cccc(OCCCOc2ccc(C(F)(F)F)cc2)c1 | 61 | 85 | 7 | 105 | 1 |
| CNC(=O)Oc1cccc(OC/C=C/COc2ccc(C(F)(F)F)cc2)c1 | 12 |  |  |  |  |
| CN(C)C(=O)Oc1ccc(OCCCCOc2ccc(C(F)(F)F)cc2)cc1 | 6 |  |  |  |  |
| CN(C)C(=O)Oc1ccccc1OCCOc1ccc(C(F)(F)F)cc1 | 15 |  |  |  |  |
| CNC(=O)Oc1cccc(OCCCCOc2ccccc2[N+](=O)[O-])c1 | 80 | 93 | 13 | 61 | 2 |
| CNC(=O)Oc1ccccc1 [PHENYL METHYLCARBAMATE] | 46 | 76 |  | 766 |  |
| CNC(=O)Oc1cccc(OCCCOc2ccc([N+](=O)[O-])cc2)c1 | 69 | 89 | 11 | 70 | 2 |
| CNC(=O)Oc1ccc(OCCCOc2ccc(C(F)(F)F)cc2)cc1 | 2 |  |  |  |  |
| CN(C)C(=O)Oc1ccc(OC/C=C/COc2ccc(C(F)(F)F)cc2)cc1 | 0 |  |  |  |  |
| CN(C)C(=O)Oc1cccc(OCCCOc2ccc(C(F)(F)F)cc2)c1 | 27 |  |  |  |  |
| CNC(=O)Oc1ccccc1OCCCCOc1ccc(C(F)(F)F)cc1 | 19 |  |  |  |  |
| CNC(=O)Oc1ccc(OC/C=C/COc2ccc(C(F)(F)F)cc2)cc1 | 3 |  |  |  |  |

| SMILES | inhibition [1] [%] | mortality at 300 µg/mL (Lipaphis erysimi) [%] | Ratio IC50 [2] | IC50 (Acetylcholinesterase) [µM] | Ratio IC50 [3] |
| --- | --- | --- | --- | --- | --- |
| CNC(=O)Oc1ccc(OCCCCOc2ccc(C(F)(F)F)cc2)cc1 | 4 |  |  |  |  |
| CNC(=O)Oc1cccc(OCCOc2ccc(C(F)(F)F)cc2)c1 | 20 |  |  |  |  |
| CNC(=O)Oc1ccccc1OCCCOc1ccc(C(F)(F)F)cc1 | 25 |  |  |  |  |
| CNC(=O)Oc1cccc(OCCCCOc2ccc([N+](=O)[O-])cc2)c1 | 80 | 92 | 17 | 46 | 3 |
| CN(C)C(=O)Oc1cccc(OCCCCOc2ccc(C(F)(F)F)cc2)c1 | 20 |  |  |  |  |
| CNC(=O)Oc1cccc(C)c1 [METOLCARB] |  | 97 |  | 150 |  |
| CN(C)C(=O)Oc1cccc(OCCOc2ccc(C(F)(F)F)cc2)c1 | 8 |  |  |  |  |
| CNC(=O)Oc1ccccc1OCCOc1ccc(C(F)(F)F)cc1 | 13 |  |  |  |  |
| CNC(=O)Oc1ccc(OCCOc2ccc(C(F)(F)F)cc2)cc1 | 2 |  |  |  |  |
| CN(C)C(=O)Oc1cccc(OC/C=C/COc2ccc(C(F)(F)F)cc2)c1 | 13 |  |  |  |  |
| CNC(=O)Oc1cccc(OCCCCOc2ccccc2OC)c1 | 46 |  |  |  |  |
| CNC(=O)Oc1cccc(OC/C=C/COc2ccc([N+](=O)[O-])cc2)c1 | 45 |  |  |  |  |
| CNC(=O)Oc1cccc(OCCCCOc2ccc(Cl)cc2)c1 | 30 |  |  |  |  |
| CNC(=O)Oc1cccc(OCCCCOc2cccc([N+](=O)[O-])c2)c1 | 92 | 98 | 62 | 12 | 12 |
| CNC(=O)Oc1ccccc1OC/C=C/COc1ccc(C(F)(F)F)cc1 | 17 |  |  |  |  |
| CN(C)C(=O)Oc1ccc(OCCCOc2ccc(C(F)(F)F)cc2)cc1 | 1 |  |  |  |  |
